Beta2AR agonist: beta2AR agonists driving receptor internalization, primary screen, cell-based, FAP fluorogen, flow cytometry. Beta-2 adrenergic receptor (Homo sapiens), P07550. Am2.2-beta2AR cells. response, % (test concentration not listed). 340,000 compounds, 0.43% hits. AID 504454, 2011;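 active = response above a set limit, near 3 SD of response in nonfluorescent compounds, cut at about 42% in these data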
Target sequence (P07550 whole entry, looked up): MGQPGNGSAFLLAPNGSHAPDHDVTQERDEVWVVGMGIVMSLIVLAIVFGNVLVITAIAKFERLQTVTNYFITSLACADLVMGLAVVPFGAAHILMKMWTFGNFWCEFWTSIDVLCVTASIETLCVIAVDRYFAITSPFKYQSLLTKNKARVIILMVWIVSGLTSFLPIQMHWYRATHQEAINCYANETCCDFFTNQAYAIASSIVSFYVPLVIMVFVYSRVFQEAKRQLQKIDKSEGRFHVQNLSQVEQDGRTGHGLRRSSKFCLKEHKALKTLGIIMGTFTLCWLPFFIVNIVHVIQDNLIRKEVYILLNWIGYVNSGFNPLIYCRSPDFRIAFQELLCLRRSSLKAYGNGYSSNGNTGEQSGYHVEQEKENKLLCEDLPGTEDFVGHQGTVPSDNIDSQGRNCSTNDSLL
MDM2 E3 inh: MDM2-luciferase reporter signal enhancers, primary screen, MDM2 E3 ligase inhibitor project, cell-based, luminescence, 1536-well; 210,000 compounds, 0.11% hits; E3 ubiquitin-protein ligase Mdm2 (Homo sapiens), Q00987; signal enhancement, % at 5 µM; cell-based MDM2 ubiquitination luciferase reporter, 2 h; 0 = plate control, 100 = twice control, blank-subtracted; AID 1230, 2008;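 active = signal enhancement of 30% or more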;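 also: luminescence tracks abundance of the self-degrading MDM2-luciferase fusion protein; higher signal means inhibition of MDM2 E3 ligase activity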
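Test system: stable mammalian line carrying autodegrading MDM2–luciferase fusion reporter; quantity: 2000 cells in each well; times: 4 h cell settling then 2 h compound exposure, 37 °C; detection: luminescence with SteadyLite reagent, 15 min at room temperature; evaluation: percent signal gain over controls, blank-subtracted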
Mdm2-MdmX inh: inhibitors of human Mdm2-MdmX association, primary screen, cell-based, luminescence, split luciferase, SaOS-2, uHTS. Protein Mdm4 (Homo sapiens) + E3 ubiquitin-protein ligase Mdm2 (Homo sapiens), …. SaOS-2 split-luciferase Mdm2/MdmX complementation. inhibition, % at 8 µM. 330,000 compounds, 3% hits. AID 485346, 2010;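 active = inhibition of at least 50% at 8 µM in the primary screen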
UPR XBP1 act: activators of adaptive XBP1 UPR arm, primary screen, cell-based, CHO-XBP1 luciferase reporter, luminescence, uHTS; IRE1-XBP1 UPR activation; percent of tunicamycin response, DMSO as zero; activation, % at 20 µM; 330,000 compounds, 0.33% hits;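 active = versus positive control, 20 µM dose yields 30% or more activation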;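 also: 100% = tunicamycin at 10 µg/mL and 0% = DMSO only wells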
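Material: CHO-XBP1 cells stably carrying IRE1-XBP1-driven luciferase reporter / Amount: 1000 cells per well / Compound: 20 µM, 1% DMSO / Times: 6 h treatment, 37 °C / Detection: luciferase luminescence / Measure: % activation of reporter signal versus tunicamycin and DMSO controls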
Dynein transport: inhibitors of GR-EGFP nuclear translocation, primary screen, dynein cargo transport inhibitor project, imaging, high-content, 3617.4 mouse cells. test concentration mostly 20 µM; stimulated with dexamethasone, 1 µM; hits give low values. z-score, hits read low. 220,000 compounds, 0.47% hits;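 active = plate z-score of nuclear minus cytoplasmic receptor signal below a set negative limit, without overly bright fluorescence or cell loss, cut at about -3.5 in these data, passing the limit was not always enough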;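 also: z-score of nuclear minus cytoplasmic ring GR-EGFP intensity difference per well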
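Also added – dexamethasone, 1.0 µM final · Buffer or medium – tet-free, stripped-serum medium · Schedule – induction 48 h, compound 1 h, agonist 30 min · Detection – formaldehyde fixation, Hoechst nuclear stain, 10x automated fluorescence imaging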
UPR CHOP act: activators of apoptotic CHOP UPR arm, primary screen, cell-based, CHO-CHOP luciferase reporter, luminescence, uHTS; 330,000 compounds, 0.34% hits; UPR activation; percent of tunicamycin response over DMSO baseline; activation, % at 10 µM;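 active = at 10 µM dose, activation of 40% or more, normalized to positive control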;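 also: 100% = tunicamycin at 10 µg/mL and 0% = DMSO alone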
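System: CHO-CHOP luciferase reporter cell line; amount: 500 cells/well; buffer or medium: F12 medium containing 10% fetal bovine serum; incubation: 6 h compound exposure at 37 °C after overnight seeding; measured by: luciferase luminescence after 10 min with Steady-Glo reagent; evaluation: % reporter activation, DMSO baseline versus tunicamycin full activation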
Mdm2-MdmX conf: Mdm2-MdmX complex disruptors, retested hits, confirmation, luminescence, single concentration. shares compounds with Mdm2-MdmX inh. Mdm2-MdmX binding, luminescent assay. inhibition, % at 8 µM. 10,000 compounds, 55% hits. AID 489028, 2010; in the data active = inhibition above about 40%
Full FLuc ctr: full-length luciferase signal inhibition, confirmation, counter-screen for Mdm2/MdmX interaction inhibitor project, cell-based, single concentration, SaOS-2; shares compounds with Mdm2-MdmX inh; SaOS-2 full-length luciferase counterscreen, luminescence; inhibition, % at 8 µM; 6,200 compounds, 77% hits; AID 504607, 2011;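 active = mean inhibition at 8 µM reaching about 37%, which flags the compound as non-specific, limit read from the data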;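 also: p53-null SaOS-2 cells with luciferase driven by a doxycycline-inducible promoter; compound on cells about two nights before reading with doxycycline added after day one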
Active calls of the source: *. A selection: hits, their analogues and other compounds. The true share with any hit is near 3.7%.

Screening CCc1ccc(/C=C/c2c[nH]c3ccccc23)[n+](CC)c1 returned Beta2AR agonist -77.1, MDM2 E3 inh -2.0, Mdm2-MdmX inh 53.4*, UPR XBP1 act -1.0, Dynein transport -0.28, UPR CHOP act 0.4, Mdm2-MdmX conf 44.0* and Full FLuc ctr 58.9*.
For CCN1CCN(c2ncc(C(=O)Nc3cc(Cl)ccc3OC)c3ccccc23)CC1 the results were Beta2AR agonist 19.3, MDM2 E3 inh 7.3, Mdm2-MdmX inh 54.2*, UPR XBP1 act 0.7, Dynein transport 2.23, UPR CHOP act 1.0 and Mdm2-MdmX conf 2.5.
CCCCCCCCCCCCCCC(O)C[N+](C)(CCO)CCO (stereo unspecified) was read as Beta2AR agonist 0.8.
Screening COc1ccc(C2=Nn3c(nnc3-c3cccnc3)SC2)cc1 returned Beta2AR agonist -21.1, MDM2 E3 inh 2.5 and Dynein transport -0.0782.
`CNC(=O)c1c(NC(=O)c2ccc(S(=O)(=O)N3CCCCC3)cc2)sc2c1CCN(C(C)C)C2` gave Beta2AR agonist 9.1, Mdm2-MdmX inh 13.6, UPR XBP1 act -4.1 and UPR CHOP act 0.0.
Screening CN(C)c1ccc(-c2nnc(-c3cccs3)o2)cc1 returned Beta2AR agonist -11.1, MDM2 E3 inh -65.6, Mdm2-MdmX inh -49.8, UPR XBP1 act -11.1, Dynein transport 0.197 and UPR CHOP act -2.9.
`CN(Cc1c(F)cccc1Cl)C(=O)c1cnc2ccccc2n1` gave Beta2AR agonist -1.9, Mdm2-MdmX inh -12.3, UPR XBP1 act 7.2 and UPR CHOP act 0.0.
CCN(CC)CCNC1=NCCn2c1cc1cc(OC)ccc12 was read as Beta2AR agonist 11.1, MDM2 E3 inh -6.8, Mdm2-MdmX inh 63.7*, UPR XBP1 act 0.1, Dynein transport -0.569, UPR CHOP act 0.7, Mdm2-MdmX conf 63.6* and Full FLuc ctr 68.4*.
On1onc2c3cc(-c4ccccc4)nc3ccc21 was read as Beta2AR agonist 26.6, MDM2 E3 inh -11.5, Mdm2-MdmX inh 68.7*, UPR XBP1 act 5.0, Dynein transport 1.58, UPR CHOP act 11.4, Mdm2-MdmX conf 58.2* and Full FLuc ctr 64.6*.
`O=C(Cc1ccc(Cl)cc1)Nc1ccc2oc(-c3ccncc3)nc2c1` gave Beta2AR agonist -6.2, MDM2 E3 inh -11.2, Mdm2-MdmX inh 54.9*, UPR XBP1 act 0.4, Dynein transport -0.0484, UPR CHOP act -1.3 and Mdm2-MdmX conf 21.1.
`CCOC(=O)c1c(NC(=O)COC(=O)/C=C/c2ccco2)sc2c1CC(C)(C)NC2(C)C` gave Beta2AR agonist -7.5, Mdm2-MdmX inh 31.9, UPR XBP1 act 9.7 and UPR CHOP act 0.3.
